The results in this text go back to ChEMBL document CHEMBL1156524, “Profiling the enzymatic properties and inhibition of human complement factor B” (J Biol Chem, 2007).

pIC50: −log10 of the molar value. Active and inactive are the calls of the source. The calls are words filed in the database; no cut-off is given here. Residues, ends and D or L forms follow the SMILES beside them.

The pIC50 is −log10 of the IC50, conventionally taken in molar units.

The species named for test [1] is Homo sapiens. The test is described as follows: Inhibition of human C3bBb convertase assessed as C3 cleavage after 30 mins by 7% gel analysis. The method in brief:
(§1)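 Native convertase assembled in situ: C3 10 µg, factor B 0.5 µg and factor D 0.05 µg, 30 min at 37 °C in PBS pH 7.4 with 1 mM MgCl2 and 154 mM NaCl. Inhibitor at 0.25, 0.5 and 1.0 mM; leupeptin and PMSF at 1.0 mM as controls. C3 to C3a cleavage read on 7% or 12% gels.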

The target of test [2] is T1, Complement factor B (Homo sapiens, UniProt P00751). In words: Inhibition of human complement factor B assessed as cleavage of C3 convertase to C3b at pH 10.2. The method in brief: (§2)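 Purified factor B 4 µg with C3 10 µg, 3 h at 37 °C in 100 mM glycine-HCl pH 10.2 with 154 mM NaCl. Buffer or inhibitor at 0.01, 0.1, 0.25 or 0.5 mM. C3 cleavage products resolved on 7% and 12% gels.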

Test [3] can be described thus: Inhibition of thrombin mediated cleavage of AcSHLGLAR-pNA. The method in brief:
(§3)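 Ac-SHLGLAR-pNA at 0.5 mM final in 10 mM Hepes, 10 mM Tris, 150 mM NaCl, 0.1% PEG, pH 7.4; 150 µL wells; read at 405 nm, 37 °C. Trypsin at 133 nM final, inhibitor at eleven 2-fold dilutions from 26.6 µM, in triplicate. Thrombin at 0.5 U per well, inhibitor at eleven 2-fold dilutions from 666 µM, in duplicate.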

The target of test [4] is T1, Complement factor B. In words: Inhibition of human complement factor B assessed as […] at pH 10.2. The procedure, abridged: as §2
The species entered for test [5] is Homo sapiens. The test is described as follows: Inhibition of human C3bBb convertase assessed as C3 cleavage after 30 mins by 12% gel analysis. The method in brief: as §1
The nature of test [6]: Inhibition of trypsin mediated cleavage of AcSHLGLAR-pNA. The method in brief: as §3
The target of test [7] is T1, Complement factor B. In words: Inhibition of human complement factor B at 100 uM. The procedure, abridged:
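Competition format: 50 nM factor B with 100 µM inhibitor and Ac-SHLGLAR-pNA at 0.5, 2.5, 5 or 10 mM, in 100 mM glycine-HCl pH 9.5 at 37 °C. Absorbance increase followed at 405 nm.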

The target in test [8] is T1, Complement factor B. In words: Inhibition of human C3 convertase assessed as C3a formation after 30 mins by 12% gel analysis. The method in brief:
(§4)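 Convertase (CVF.Bb) preformed from cobra venom factor 12 µg, factor B 8 µg and factor D 0.2 µg in PBS pH 7.4 with 1 mM MgCl2, 1 h at 37 °C, then diluted with PBS containing 20 mM EDTA. C3 10 µg plus convertase incubated 30 min at 37 °C in PBS pH 7.4 with buffer or inhibitor at 0.01–0.5 mM. C3a formation read on gels loaded with 2.5 µg C3/well (7%) or 5.0 µg (12%).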

In test [9] the target is T1, Complement factor B. In words: Inhibition of human C3 convertase assessed as C3a formation after 30 mins by 7% gel analysis. The procedure, abridged: as §4
Test [10] has as its target T1, Complement factor B. The test is described as follows: Inhibition of human complement factor B. The method in brief:
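Chromogenic assay: 50 nM factor B, 0.5 mM Ac-SHLGLAR-pNA, 100 mM glycine-HCl pH 9.5, 37 °C. Eleven inhibitor concentrations from 1 µM to 1 mM. pNA release monitored at 405 nm; buffer alone as positive control.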

The species entered for test [11] is Homo sapiens. The test is described as follows: Inhibition of human C3bBb convertase assessed as C3 cleavage at 1 mM after 30 mins by 7% gel analysis. The method in brief:
(§5)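 Native C3 convertase formed in situ: C3 (10 µg), human factor B (0.5 µg) and factor D (0.05 µg) incubated 30 min at 37 °C in 32 µL PBS pH 7.4 with 1 mM MgCl2 and 154 mM NaCl, plus buffer or inhibitor (0.25–1.0 mM). Cleavage of C3 to C3a read by SDS-PAGE, 2.5 µg C3/well on 7% gel and 5 µg C3/well on 12% gel.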

The species named for test [12] is Homo sapiens. The test is described as follows: Inhibition of human C3bBb convertase assessed as C3 cleavage at 1 mM after 30 mins by 12% gel analysis. The procedure, abridged: as §5

T1 sequence (P00751 whole entry): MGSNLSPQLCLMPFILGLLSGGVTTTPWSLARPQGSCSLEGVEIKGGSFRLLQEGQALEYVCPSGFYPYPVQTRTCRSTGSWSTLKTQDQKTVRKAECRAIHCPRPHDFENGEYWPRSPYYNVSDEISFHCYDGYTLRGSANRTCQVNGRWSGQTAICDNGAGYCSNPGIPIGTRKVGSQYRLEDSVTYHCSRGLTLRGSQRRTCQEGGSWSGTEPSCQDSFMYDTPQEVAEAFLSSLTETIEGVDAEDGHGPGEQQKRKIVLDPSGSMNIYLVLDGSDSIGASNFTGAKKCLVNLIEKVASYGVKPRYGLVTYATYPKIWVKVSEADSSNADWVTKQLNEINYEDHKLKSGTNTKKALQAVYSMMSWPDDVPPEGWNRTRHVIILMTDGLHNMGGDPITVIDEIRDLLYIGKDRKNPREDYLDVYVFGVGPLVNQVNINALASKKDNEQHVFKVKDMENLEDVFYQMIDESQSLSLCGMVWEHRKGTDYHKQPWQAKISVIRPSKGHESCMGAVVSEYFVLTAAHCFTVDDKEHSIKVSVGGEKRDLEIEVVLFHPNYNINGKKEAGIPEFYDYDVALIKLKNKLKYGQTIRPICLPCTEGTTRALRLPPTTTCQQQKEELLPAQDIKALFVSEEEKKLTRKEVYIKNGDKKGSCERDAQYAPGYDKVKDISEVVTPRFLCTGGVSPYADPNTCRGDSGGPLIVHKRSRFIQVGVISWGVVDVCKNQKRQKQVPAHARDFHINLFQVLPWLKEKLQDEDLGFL

On to `CC(=O)N[C@@H](CO)C(=O)N[C@@H](Cc1cnc[nH]1)C(=O)N[C@@H](CC(C)C)C(=O)NCC(=O)N[C@@H](CC(C)C)C(=O)N[C@@H](C)C(=O)N[C@H](C=O)CCCNC(=N)N` (Ac-SHLGLAR-aldehyde), for which the Activity result in [1], in test [4], in test [5], in test [7], in test [8] and in test [9] was “Dose-dependent effect” each time. Besides, the outcome in test [2] was Active. Further, the pIC50 in test [3] was 4.62; in [6], 3.15; in test [10] it was 4.72.
For the molecule `O=S(=O)(F)Cc1ccccc1`, the outcome in test [11] and in [12] was inactive.
For `CC(=O)N[C@@H](CC(C)C)C(=O)N[C@@H](CC(C)C)C(=O)N[C@H](C=O)CCCNC(=N)N`, the result in test [11] and in test [12] was inactive.
